# TNF necrop inh – inhibitors of TNF-alpha triggered necroptosis, primary screen, cell-based, Jurkat FADD-/-, single concentration; Jurkat FADD-/- TNF necroptosis rescue, ATP luminescence, 24 h; 0 = TNF only, 100 = no-TNF cells; activation (protection from cell death), % at 10 µM; 0.068% of 220,000 active; AID 463075, 2010;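 active = activation, meaning protection from cell death, of at least 50% relative to plate controls; inactive = activation below 50%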;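 note: necroptosis triggered by 40 ng/mL TNF-alpha added together with compound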
# RanGTP-Imp inh – inhibitors of RanGTP-importin-beta interaction, primary screen, biochemical, FRET, CFP-Ran, YFP-importin-beta, homogeneous; cell-free CFP-Ran/YFP-importin-beta FRET ratio; inhibition, % (concentration not given with the values); 1.1% of 300,000 active; AID 2216, 2009;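 active = more than half of the replicate wells show a fall in the fluorescence ratio signal beyond about 16%, limit read from the data, passing the limit was not always enough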;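 note: 0% = DMSO wells and 100% = Ran loaded with GDP instead of GTP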
# Hck-Nef inh – inhibitors of Nef-activated human Hck kinase, primary screen, biochemical, Z-Lyte FRET, 384-well, Hck-YEEI; 0.68% of 220,000 active; AID 463187, 2010; inhibition, % at 20 µM; Recombinant Hck-YEEI plus Nef, Z-Lyte FRET kinase assay; Tyrosine-protein kinase HCK (Homo sapiens), P08631;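 active = Hck-Nef kinase inhibition above about 50%, limit read from the data; inactive = inhibition below that limit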;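 note: 0% = DMSO with Hck plus Nef and 100% = Hck alone without Nef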
# Runt-SMMHC FRET – inhibitors of RUNX1 Runt–CBFb-SMMHC binding, primary screen, biochemical, FRET, Cerulean-Runt, Venus-CBFb-SMMHC, uHTS. Cerulean-Runt/Venus-CBFb-SMMHC FRET ratio 530/480, 1 h. 0.74% of 220,000 active. inhibition, % at 20 µM;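 active = mean inhibition across duplicate retests at 20 µM reaching about 50%, limit read from the data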;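 note: 0% = DMSO wells and 100% = wells with excess untagged CBFb-SMMHC; inhibitors lower the FRET ratio by blocking Runt binding to CBFb-SMMHC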
# Target sequence (Q01196 whole entry, looked up): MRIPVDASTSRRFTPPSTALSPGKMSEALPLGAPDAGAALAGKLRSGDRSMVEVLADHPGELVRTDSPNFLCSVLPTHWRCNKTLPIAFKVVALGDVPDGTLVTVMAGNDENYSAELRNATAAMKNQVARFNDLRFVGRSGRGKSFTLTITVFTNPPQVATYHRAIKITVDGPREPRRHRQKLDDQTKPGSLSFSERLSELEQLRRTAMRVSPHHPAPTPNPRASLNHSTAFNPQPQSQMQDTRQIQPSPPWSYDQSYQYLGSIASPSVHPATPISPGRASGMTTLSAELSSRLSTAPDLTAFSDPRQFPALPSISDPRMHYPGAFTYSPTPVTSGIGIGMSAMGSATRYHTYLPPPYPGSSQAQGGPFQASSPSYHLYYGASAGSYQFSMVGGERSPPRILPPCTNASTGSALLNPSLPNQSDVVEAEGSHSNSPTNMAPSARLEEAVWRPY
# Target sequence (Q13951 whole entry, looked up): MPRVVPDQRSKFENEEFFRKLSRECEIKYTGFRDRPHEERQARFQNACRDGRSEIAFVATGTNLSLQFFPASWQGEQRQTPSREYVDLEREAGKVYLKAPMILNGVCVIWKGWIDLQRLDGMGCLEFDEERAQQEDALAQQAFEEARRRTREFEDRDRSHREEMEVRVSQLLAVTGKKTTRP
# zVAD death inh – inhibitors of zVAD-triggered necroptosis, primary screen, L929 cells; L929 zVAD necroptosis rescue, ATP luminescence, 24 h; with zVAD 60 µM; 0.38% of 220,000 active; viability rescue, % at 10 µM;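 active = activation, scaled between plate controls, above about 75%, limit read from the data; inactive = activation under that limit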;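 note: 0% = zVAD with DMSO and 100% = DMSO alone without zVAD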
# Runt-CBFb FRET – inhibitors of RUNX1 Runt–CBFb binding, primary screen, biochemical, FRET, Cerulean-Runt, Venus-CBFb, uHTS. Runt-related transcription factor 1 (Homo sapiens) + Core-binding factor subunit beta …. AID 1496, 2009. 0.46% of 220,000 active. inhibition, % at 20 µM. Cerulean-Runt/Venus-CBFb FRET ratio 530/480, 1 h;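 active = inhibition over about 50% at 20 µM in the single-dose screen, limit read from the data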;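 note: 0% = DMSO wells and 100% = excess unlabeled CBFb competitor control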
#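 Assay system: Cerulean-tagged RUNX1 Runt domain (FRET donor) fusion protein / Amount: 100 nM each of Venus-CBFb and Cerulean-Runt domain / Medium: Tris buffer pH 7.5 with salts and BSA / Also added: Venus-CBFb 100 nM / Schedule: 1 h complex formation plus 1 h compound treatment, room temperature / Signal: FRET fluorescence / Read-out: loss of energy transfer signal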
# Active calls of the source: *; ? = inconclusive; . = no result shown. A selection: hits, their analogues and other compounds. The true share with any hit is near 2.1%.
SMILES,TNF necrop inh,RanGTP-Imp inh,Hck-Nef inh,Runt-SMMHC FRET,zVAD death inh,Runt-CBFb FRET
CCOCCCNC(=S)NCCCNc1nc2ccc(C)cc2cc1C#N,1.1,.,39.9,88.8*,0.2,92.9*
COc1ccc(-c2noc(CNC(=O)c3ccc4c(c3)OCO4)n2)cc1OC,.,-2.2,.,.,.,.
O=C(Nc1cccc(C(F)(F)F)c1)c1ccc2nc(-c3ccco3)c(-c3ccco3)nc2c1,-6.1,46.6*,3.8,-13.2,2.6,1.2
Cc1onc(-c2ccccc2Cl)c1C(=O)N1CCN(S(=O)(=O)c2ccc(F)c(F)c2)CC1,.,-2.2,.,.,.,.
CCCc1cc(NCc2ccccn2)n2c(nc3ccccc32)c1C#N,0.3,-5.3,2.3,32.4,5.3,9.2
O=C(NCCCO)Nc1ccc2nc(-c3ccco3)c(-c3ccco3)nc2c1,-1.6,.,2.1,-321.4,0.4,-250.2
N#Cc1c(N)n(-c2cccc(C(=O)O)c2)c2nc3ccccc3nc12,-1.0,?,21.0,81.7*,-0.1,99.3*
CCN1CCN(Cc2ccc(NC(=O)c3ccc(C)c(NC(=O)N4CCNC4=O)c3)cc2C(F)(F)F)CC1,-4.4,-0.8,28.1,2.9,73.6,0.7
COc1ccc(Cn2c(=N)c(C(=O)NC3CCCCC3)cc3c(=O)n4ccccc4nc32)cc1,.,27.6*,.,.,.,.
CCCCCCCCCCCCCCCC[n+]1cccc2ccccc21,-16.5,.,106.7*,-16.9,12.0,-16.8
CC1CC(C)CN(CCCNC(=O)c2nn(C)c3c2CS(=O)(=O)c2ccccc2-3)C1 (stereo unspecified),.,0.8,.,.,.,.
Cc1ccccc1N=Nc1ccc(O)c2ncccc12,-11.0,-6.3,2.8,-3.9,12.6,-6.9
FC(F)(F)c1cccc(-c2nc3nc(Cl)c(Cl)nc3[nH]2)c1,-17.1,43.3*,16.0,43.3,5.1,21.3
COc1ccc(Cn2c(O)c(C=Nc3ccc(O)cc3)c3ccccc3c2=O)cc1,4.4,30.4*,-1.4,8.6,1.5,-175.4
O=C(Nn1c(O)c(C=C2N=c3ccccc3=N2)sc1=S)c1ccc(Cl)cc1,-7.7,33.5*,0.2,-6.3,0.1,7.9
COc1ccccc1Cc1nnc(NC(=O)C2CCN(C(=O)c3ccco3)CC2)s1,.,0.9,.,.,.,.
CN(C)S(=O)(=O)c1cccc(NC(=S)N/N=C/c2cc(Br)ccc2O)c1,-19.5,4.9,-8.2,81.2*,11.1,3.0
COc1ccc(OCC(=O)N(Cc2sccc2C)C2CCS(=O)(=O)C2)cc1 (stereo unspecified),.,-4.8,.,.,.,.
C=CCn1c(=N)c(C(=O)OC)cc2c(=O)n3cccc(C)c3nc21,.,.,.,58.1*,.,52.1*
Cc1ccccc1C(=O)Nc1ccc(S(=O)(=O)N2CCCC2)cc1,.,2.0,.,.,.,.
CCN1CCc2c(sc(NC(=S)NC(=O)c3ccccc3)c2C#N)C1,1.8,140.8*,-0.6,-14.1,0.1,11.7
COc1ccc(-c2ccc(CCC(=O)O)n2CC(C)C)cc1,-0.4,2.4,11.8,51.2*,0.8,26.9
COc1ccc(-c2cc3ccccc3n2CC(O)CN2CCCCC2)cc1 (stereo unspecified),1.5,1.5,31.8,0.2,0.4,-2.6
COc1ccccc1CN1CC(C(=O)N(C)Cc2ccc(C)o2)CCC1=O (stereo unspecified),.,3.4,.,.,.,.
Cc1cccc(C)c1NC(=O)/C(C#N)=C/c1cccs1,-0.1,1.0,0.0,-0.2,-0.4,-0.7
SMILES,TNF necrop inh,RanGTP-Imp inh,Hck-Nef inh,Runt-SMMHC FRET,zVAD death inh,Runt-CBFb FRET
Cn1c(=O)c2c(nc(CN3CCN(C(=O)c4ccco4)CC3)n2CCCc2ccccc2)n(C)c1=O,-2.9,-1.6,5.1,-2.2,-0.4,-2.9
COCCCNC(=O)C1CCC(CNS(=O)(=O)c2ccc(C)cc2)CC1 (stereo unspecified),0.9,0.3,-2.3,-0.1,1.3,-0.8
CCn1cc(C2C(C(=O)Nc3ccc(Br)cn3)=C(C)NC3=C2C(=O)CCC3)c(C)n1 (stereo unspecified),0.8,3.2,22.6,73.5*,1.7,29.9
CC(C)c1ccc(N)c(S(=O)(=O)O)c1,2.3,1.0,11.2,2.8,-0.8,0.8
O=Cc1cn(CC(=O)N2CCCCC2)c2ccccc12,2.0,-2.1,3.6,1.4,0.1,-3.1
CCN(CCO)c1ccc(-n2c(N)c(C(=O)OC)c3nc4ccccc4nc32)cc1,-2.1,-0.1,11.9,9.4,1.9,1.8
CN1CCN(c2nc(-c3ccccc3)c3cc(Cl)ccc3n2)CC1,0.5,?,3.0,56.6*,5.2,25.0

# Bioassay records: PubChem, several laboratories
